# Experimental data from different studies.
# Each line is one published result; the experiments were not run side by side.
# SIRT5: NAD-dependent protein deacylase sirtuin-5, mitochondrial (SIRT5, Homo sapiens, UniProt Q9NXA8)
# Adora1: Adenosine receptor A1 (Adora1, Rattus norvegicus, UniProt P25099)
# EDNRB: Endothelin receptor type B (EDNRB, Homo sapiens, UniProt P24530)
# CA9: Carbonic anhydrase 9 (CA9, Homo sapiens, UniProt Q16790)
# MAOB: Amine oxidase [flavin-containing] B (MAOB, Homo sapiens, UniProt P27338)
# CHRM4: Muscarinic acetylcholine receptor M4 (CHRM4, Homo sapiens, UniProt P08173)
SMILES,target,assay,system,conditions,inhibition [%]
Cc1ccc(C(=O)Nc2ccc(S(=O)(=O)O)c3cc(S(=O)(=O)O)cc(S(=O)(=O)O)c23)cc1NC(=O)c1cccc(NC(=O)Nc2cccc(C(=O)Nc3cc(C(=O)Nc4ccc(S(=O)(=O)O)c5cc(S(=O)(=O)O)cc(S(=O)(=O)O)c45)ccc3C)c2)c1,SIRT5,"enzyme activity, inhibitor",,1 mM,> 60
CCN1CCCn2c1nc1c2c(=O)n(C)c(=O)n1C,Adora1,"ligand displacement, radioligand",,"25 µM, cell membranes",42
O=C(Nc1ccc(S(=O)(=O)N2CCC(Cl)CC2)cc1)c1ccc([N+](=O)[O-])o1,EDNRB,"ligand displacement, radioligand",,10 µM,3
CCOC(=O)C1CSc2[nH]c(=O)sc2C1c1cn(-c2ccccc2)nc1-c1ccc(Br)cc1 (stereo not shown),CA9,"enzyme activity, inhibitor",,0.1 µM,42.2
O=C(c1ccc(Cl)cc1)N(Cc1ccccc1)C1CCCCC1,"Histamine H1 receptor (HRH1, Homo sapiens, UniProt P35367)",cell-free assay,,10 µM,-0.7
O=C(Nc1ccccc1Cl)c1ccc([N+](=O)[O-])cc1Cl,MAOB,"enzyme activity, inhibitor",,"1 µM, 20 min",6
N#CC1CSc2[nH]c(=O)sc2C1c1cn(-c2ccccc2)nc1-c1ccc(Br)cc1 (stereo not shown),CA9,"enzyme activity, inhibitor",,0.1 µM,60.1
COc1cc(-c2cc(-c3ccc(N4CCNCC4)cc3)cnc2C)cc(OC)c1OC,"Dual specificity tyrosine-phosphorylation-regulated kinase 4 (DYRK4, Homo sapiens, UniProt Q9NR20)","enzyme activity, inhibitor",,1 µM,1
CC(C)CC(C)N1CCCn2c1nc1c2c(=O)n(C)c(=O)n1C (stereo not shown),Adora1,"ligand displacement, radioligand",,"25 µM, cell membranes",30
COc1cc(NC(C)=O)c(Cl)cc1C(=O)Nc1nccs1,CHRM4,cell-free assay,,10 µM,16.7
CCOC(=O)C1CSc2[nH]c(=O)sc2C1c1cn(-c2ccccc2)nc1-c1ccc(OC)cc1 (stereo not shown),CA9,"enzyme activity, inhibitor",,1 µM,71.4
CS(=O)(=O)Nc1cccc2cccnc12,"Lactoylglutathione lyase (GLO1, Homo sapiens, UniProt Q04760)","enzyme activity, inhibitor, absorbance",,50 µM,> 21
O=C(Nc1ccccc1)c1ccc2c(c1)OCO2,MAOB,"enzyme activity, inhibitor",,"1 µM, 20 min",80
C#CCN1CCCn2c1nc1c2c(=O)n(C)c(=O)n1C,Adora1,"ligand displacement, radioligand",,"25 µM, cell membranes",46
Cc1ccc(NC(=O)c2cc(Cl)ccc2O)cc1[N+](=O)[O-],MAOB,"enzyme activity, inhibitor",,"1 µM, 20 min",85
CCOC(=O)C1CSc2[nH]c(=O)sc2C1c1cn(-c2ccccc2)nc1-c1ccc(Cl)cc1 (stereo not shown),CA9,"enzyme activity, inhibitor",,10 µM,86.3
O=C(Nc1cc(Cl)cc(Cl)c1)c1cc(Cl)ccc1O,MAOB,"enzyme activity, inhibitor",,"1 µM, 20 min",0
CCCCCC(C)N1CCCn2c1nc1c2c(=O)n(C)c(=O)n1C (stereo not shown),Adora1,"ligand displacement, radioligand",,"25 µM, cell membranes",30
COc1ccc(C=NNC(=O)Cn2cnc3ccccc32)c(O)c1,MAOB,"enzyme activity, inhibitor, fluorescence",,1 µM,65
CCOC(=O)C1CSc2[nH]c(=O)sc2C1c1cn(-c2ccccc2)nc1-c1ccc(C)cc1 (stereo not shown),CA9,"enzyme activity, inhibitor",,10 nM,18.9
O=C(Nc1ccccc1)c1ccc(Cl)cc1,MAOB,"enzyme activity, inhibitor",,"1 µM, 20 min",24
CCCNc1nc2ccccc2n1Cc1ccc(Cl)cc1,CHRM4,ligand displacement,,10 µM,-7.49
O=C(Nc1ccc([N+](=O)[O-])cc1Cl)c1ccccc1,MAOB,"enzyme activity, inhibitor",,"1 µM, 20 min",25
N=c1n(CCN2CCCCC2)c2ccccc2n1CC(O)c1cccc(Br)c1 (stereo not shown),"KCNU1 (Homo sapiens, UniProt A8MYU2)","ion current, inhibitor, patch clamp",HEK293,10 µM,17
O=C(Nc1ccc([N+](=O)[O-])cc1Cl)c1cc2ccccc2s1,MAOB,"enzyme activity, inhibitor",,"1 µM, 20 min",40
Cc1ccc(C(=O)Nc2ccc(S(=O)(=O)O)c3cc(S(=O)(=O)O)cc(S(=O)(=O)O)c23)cc1NC(=O)c1cccc(NC(=O)Nc2cccc(C(=O)Nc3cc(C(=O)Nc4ccc(S(=O)(=O)O)c5cc(S(=O)(=O)O)cc(S(=O)(=O)O)c45)ccc3C)c2)c1,SIRT5,"enzyme activity, inhibitor",,100 µM,85
O=C1NC(=S)C(=Cc2cn(-c3ccccc3)nc2-c2ccc(Br)cc2)S1,CA9,"enzyme activity, inhibitor",,10 µM,83.7
CCCC(C)N1CCCn2c1nc1c2c(=O)n(C)c(=O)n1C (stereo not shown),Adora1,"ligand displacement, radioligand",,"25 µM, cell membranes",19
Oc1cccc(Nc2nc(-c3ccc(F)cc3F)cs2)c1,EDNRB,cell-free assay,,10 µM,-4.3
O=C(Nc1ccc(C(F)(F)F)cc1C(F)(F)F)c1cc(Cl)ccc1O,MAOB,"enzyme activity, inhibitor",,"1 µM, 20 min",84
CN(C)C1CCN(CC#Cc2nn(C3CCCC3)c3nc(NCc4ccccc4)ncc23)C1 (stereo not shown),"Serine/threonine-protein kinase N1 (PKN1, Homo sapiens, UniProt Q16512)","enzyme activity, inhibitor, FRET",,10 µM,4
